Sampled rows, rich in hits. Any-hit rate of the full collection: about 2.6%.
VLA-4 inh = inhibition in human VLA-4 binding assay, primary screen, VLA-4 allosteric modulator project, MLPCN library, flow cytometry, VLA-4 expressing cells; inhibition, % (about 7 µM as worked out from the volumes in the protocol); Integrin alpha-4 (Homo sapiens), P13612; 330,000 tested, 0.2% active; AID 2557, 2010; ligand binding flow cytometry; in the data active means inhibition above about 50%
Target sequence (P13612 whole entry, looked up): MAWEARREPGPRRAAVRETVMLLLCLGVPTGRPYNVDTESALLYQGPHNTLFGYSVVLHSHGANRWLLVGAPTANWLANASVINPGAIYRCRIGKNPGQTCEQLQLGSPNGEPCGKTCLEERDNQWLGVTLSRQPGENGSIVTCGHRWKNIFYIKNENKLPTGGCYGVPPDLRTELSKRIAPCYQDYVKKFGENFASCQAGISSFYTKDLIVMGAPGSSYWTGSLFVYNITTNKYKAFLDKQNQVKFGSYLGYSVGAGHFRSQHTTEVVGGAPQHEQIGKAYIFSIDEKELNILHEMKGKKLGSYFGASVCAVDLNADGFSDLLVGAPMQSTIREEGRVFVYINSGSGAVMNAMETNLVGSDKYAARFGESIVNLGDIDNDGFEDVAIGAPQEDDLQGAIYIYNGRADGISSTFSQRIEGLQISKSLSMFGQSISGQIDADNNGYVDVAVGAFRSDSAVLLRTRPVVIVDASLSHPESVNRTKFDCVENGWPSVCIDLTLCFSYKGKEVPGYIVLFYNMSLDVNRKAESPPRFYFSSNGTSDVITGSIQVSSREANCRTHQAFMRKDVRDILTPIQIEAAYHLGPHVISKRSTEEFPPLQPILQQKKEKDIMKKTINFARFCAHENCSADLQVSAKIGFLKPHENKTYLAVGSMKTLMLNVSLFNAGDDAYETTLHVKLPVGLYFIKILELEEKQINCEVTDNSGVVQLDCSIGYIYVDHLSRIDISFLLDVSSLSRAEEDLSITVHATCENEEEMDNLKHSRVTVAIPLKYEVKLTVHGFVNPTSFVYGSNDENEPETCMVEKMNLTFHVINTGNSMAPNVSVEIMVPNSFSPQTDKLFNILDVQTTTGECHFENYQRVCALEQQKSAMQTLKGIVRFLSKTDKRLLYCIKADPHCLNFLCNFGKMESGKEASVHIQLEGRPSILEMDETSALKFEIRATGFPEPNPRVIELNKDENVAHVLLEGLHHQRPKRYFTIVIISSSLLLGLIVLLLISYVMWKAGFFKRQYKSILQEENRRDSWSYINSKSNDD
Rce1 inh = yeast Rce1p protease inhibitors, primary screen, biochemical, fluorescence, cell-free homogeneous | CAAX prenyl protease 2 (Saccharomyces cerevisiae (strain ATCC 204508 / S288c)), Q03530 | yeast membranes, quenched prenylated peptide cleavage fluorescence | calls only | 290,000 tested, 0.27% active | AID 2563, 2010;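 active means fall in fluorescence gain of 50% or more versus controls, with final raw signal at or below 3038400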;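 further: plate controls were neutral control wells for no effect and wells lacking membranes for full effect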
TAAR1 antag = human TAAR1 antagonists, primary screen, Fluo-8 calcium fluorescence, CHO RD-HGA16 cells; antagonist; AID 624466, 2012; inhibition, % at 3 µM; 360,000 tested, 1.5% active;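 active means inhibition above a per-plate cutoff, the mean inhibition of test compounds on that plate plus 3 SD, cut at about 49% in these data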;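 further: 0% = DMSO plus EC80 beta-PEA response and 100% = DMSO alone without agonist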
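Test system: RD-HGA16 CHO cells with stable hTAAR1 and Gα16 / Probe or stimulus: EC80 β-phenethylamine stimulus / Times: seeding 17-24 h prior, 75-min 37 °C, 30-min RT dye loading / Detection: Fluo-8 calcium-sensitive fluorescence / Read-out basis: % inhibition scaled between DMSO and EC80 PEA controls / Repeats: singlicate, one well per test compound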
Platelet DG rel = inhibitors of platelet dense granule secretion, primary screen, cell-based, MLPCN, human platelets. human platelet-rich plasma, SFLLRN dense granule ATP release, luminescence. inhibition, %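 (compounds screened at 7.5 µM in platelet-rich plasma)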. 300,000 tested, 0.22% active. AID 1663, 2009;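 active means mean replicate score, as percent of positive control, at or above 50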
TAAR1 ag = human TAAR1 agonists, primary screen, Fluo-8 calcium fluorescence, CHO RD-HGA16 cells | vehicle wells 0%, saturating PEA agonist 100% | activation, % at 3 µM | 360,000 tested, 0.99% active | AID 624467, 2012;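 active means activation above the mean activation of all test compounds in the run plus 3 SD, cut at about 38% in these data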
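Assay system: CHO-derived RD-HGA16 cells with stable Gα16 and human TAAR1; timing: 17-24 h seeding, 75 min 37 °C dye, 30 min RT; read-out: % activation from peak over basal fluorescence ratio, DMSO-to-PEA scaled; measured by: kinetic Fluo-8 calcium fluorescence; benchmarks: low control DMSO, high control PEA (EC100); doses: 3 µM single concentration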
VLA-4 allo CP = retest of VLA-4 allosteric modulators, confirmation, cell-based, cherry-picked plates, U937, HUTS-21 LIBS antibody; shares compounds with VLA-4 inh; 1,300 tested, 2% active; inhibition, % at 6.7 µM; U937 cells, HUTS-21 LIBS mAb binding, flow cytometry; LDV ligand present at threefold Kd; AID 2813, 2010; in the data active means inhibition above about 40%;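 further: 0% = ligand without compound and 100% = no ligand background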
nonsel antag count = nonselective antagonists in TAAR1 counter-screen cells, counter-screen for hTAAR1 antagonist project, cell-based, fluorescence, calcium; shares compounds with TAAR1 antag; counterscreen cell line, antagonist mode; inhibition, % at 3 µM; 2,400 tested, 77% active; AID 651780, 2012; in the data active means inhibition above about 22%;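 further: CHO-Ga16 host cells stimulated with ATP at an EC80 level; 0% = agonist EC80 plus vehicle and 100% = vehicle without agonist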
TAAR1 antag conf = human TAAR1 antagonists, retest of hits, confirmation, cell-based, fluorescence. shares compounds with TAAR1 antag. TAAR1-expressing cells, fluorescence antagonist read-out. inhibition, % at 3 µM. 2,400 tested, 40% active. AID 651785, 2012; in the data active means inhibition above about 49%;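 further: CHO-Ga16 host cells challenged with agonist PEA near its EC80; 0% = agonist at EC80 plus vehicle and 100% = vehicle with no agonist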
Ga16 ag counter-1 = calcium activation in Ga16-expressing cells, counter-screen for TAAR1 antagonist project, cell-based, fluorescence. shares compounds with TAAR1 antag. agonist counterscreen. activation, % at 3 µM. 2,400 tested, 18% active; in the data active means activation above about 12%;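 further: 0% = vehicle wells and 100% = saturating stimulus response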
TAAR1 ag counter = TAAR1 activation by candidate antagonists – cell-based, fluorescence, counter-screen for TAAR1 antagonist project; shares compounds with TAAR1 antag; hTAAR1 cell line, agonist mode; 2,400 tested, 2% active; activation, % at 3 µM; in the data active means activation above about 37%;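 further: CHO cells stably expressing TAAR1 with calcium dye readout; 0% = DMSO vehicle and 100% = full agonist response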
TAAR1 ag conf = human TAAR1 agonists, retest of hits, confirmation, Fluo-8 calcium fluorescence, CHO RD-HGA16 cells; shares compounds with TAAR1 ag; scaled: DMSO 0%, maximal phenethylamine 100%; activation, % at 3 µM; 2,400 tested, 82% active; AID 651783, 2012;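 active means activation above a cutoff set at the run's mean compound activation plus 3 SD, cut at about 39% in these data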
Ga16 ag counter-2 = nonselective calcium mobilization agonists, CHO-Ga16 cells, counter-screen for hTAAR1 agonist project, cell-based, fluorescence, CHO-Ga16 parental line. Fluo-8 calcium fluorescence; normalized to maximal ATP response, DMSO zero. 2,400 tested, 50% active. shares compounds with TAAR1 ag. AID 651787, 2012. activation, % at 3 µM;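 active means activation above the run cutoff, the mean activation over all tested wells plus 3 SD, cut at about 12% in these data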;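 further: 0% = DMSO wells and 100% = maximal ATP response on the peak over basal ratio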
TAAR1 desensitize = TAAR1 desensitization by agonist hits, confirmation, counter-screen for TAAR1 agonist project, cell-based, fluorescence, tachyphylaxis; shares compounds with TAAR1 ag; inhibition, % at 3 µM; CHO RD-HGA16 hTAAR1, Fluo-8 calcium, beta-PEA response inhibition; 2,400 tested, 46% active;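 active means inhibition above the run cutoff, the mean inhibition of all test compounds plus 3 SD, cut at about 49% in these data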;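 further: beta-PEA stimulus applied at its EC80; loss of beta-PEA calcium signal after compound pretreatment read as receptor desensitization; 0% = DMSO with beta-PEA at EC80 and 100% = DMSO alone without agonist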
Ga16 antag count = inhibition of ATP-evoked calcium response in CHO-Ga16 cells, counter-screen for TAAR1 agonist project, cell-based, fluorescence | CHO-Ga16 ATP-induced calcium, Fluo-8 fluorescence | 2,400 tested, 39% active | shares compounds with TAAR1 ag | inhibition, % at 3 µM;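 active means inhibition above the plate's mean compound inhibition plus 3 SD, computed per plate, cut at about 22% in these data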;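 further: 0% = EC80 ATP with DMSO and 100% = DMSO wells without ATP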
* = called active by the depositor; i = inactive; . = no result shown.

SMILES | VLA-4 inh | Rce1 inh | TAAR1 antag | Platelet DG rel | TAAR1 ag | nonsel antag count | TAAR1 antag conf | Ga16 ag counter-1 | TAAR1 ag counter | others
COc1ccccc1CN(C)C(=O)c1ccc(S(=O)(=O)Nc2c(C)n(C)n(-c3ccccc3)c2=O)cc1 | 3 | . | 50* | . | 8 | 20 | 36 | 5 | 4
O=C(Nc1ccc(F)cc1)Nc1cccnc1 | -6 | i | -4 | 7 | 64* | . | . | . | . | VLA-4 allo CP=-3;TAAR1 ag conf=81*;Ga16 ag counter-2=6;TAAR1 desensitize=48;Ga16 antag count=5
Cc1ccc(S(=O)(=O)N(C)C)cc1NC(=O)c1cc(S(=O)(=O)N2CCCCC2)ccc1N1CCOCC1 | . | . | -3 | . | 0 | . | . | . | . | VLA-4 allo CP=0
Cc1noc(C)c1-c1ccc(C(=O)Nc2cccc(C(F)(F)F)c2)c2occc12 | . | . | 53* | . | -1 | 21 | 40 | 3 | 3
CC1(Oc2cccc(F)c2)CCN(Cc2ccc3ccccc3c2)C1 (stereo not drawn) | . | . | 9 | . | 7 | . | . | . | .
C#CCNC(=O)C1=C[C@H](c2csc3ccccc23)[C@@H](CCCO)[C@H](OCC)O1 | -1 | i | 9 | -4 | 5 | . | . | . | .
CCN(C(=O)COC(=O)CCc1ccccc1)c1ccccc1 | 4 | i | -5 | 1 | 2 | . | . | . | .
O=S(=O)(c1ccccc1Br)N(Cc1ccccc1)CC(O)COCc1ccccc1 (stereo not drawn) | . | . | 59* | . | 5 | 13 | 18 | 3 | 6
COc1ccc(S(=O)(=O)CCC(=O)Nc2c(C)n(C)n(-c3ccccc3)c2=O)cc1 | 23 | . | 4 | . | -1 | . | . | . | . | VLA-4 allo CP=-10
Cc1noc(C)c1-c1ccc(C(=O)Nc2cccc(NS(C)(=O)=O)c2)c2occc12 | . | . | 60* | . | 16 | 33* | 46 | 11 | 11
COc1ccc(-c2csc(NC(=S)NC(=O)/C=C/c3ccco3)n2)cc1Br | 5 | i | -5 | 7 | -1 | . | . | . | .
O=C(Nc1cccc(S(=O)(=O)NC2=NCCCCC2)c1)c1cc(-c2ccccc2)nc2ccccc12 | 1 | i | 63* | -8 | 19 | 28* | 50* | 10 | 6
COc1ccc(C)cc1NC(=O)c1cc(S(=O)(=O)N2CCCCC2)ccc1N1CCOCC1 | 14 | . | -15 | . | 0 | . | . | . | . | VLA-4 allo CP=-5
Cc1ccc(OCC(=O)NNC(=O)C2CCN(c3ncnc4sc(C)c(C)c34)CC2)cc1 | -16 | . | 50* | -2 | 8 | 26* | 27 | 11 | 22
COc1ccc(Cl)cc1NC(=O)COC(=O)/C=C/c1c(C)nn(C2CCS(=O)(=O)C2)c1Cl (stereo not drawn) | 0 | i | 53* | 4 | 16 | 42* | 41 | 13* | 13
Cc1cnc(C(=O)N(c2ccc(N3CCOCC3)cc2)C2C(=O)Nc3ccccc3N=C2c2ccc(F)cc2)cn1 (stereo not drawn) | . | . | -22 | . | 1 | . | . | . | .
O=c1c2[nH]c3ccc(Br)cc3c2ncn1Cc1ccncc1 | 6 | i | . | 5 | . | . | . | . | . | VLA-4 allo CP=-9
O=C(CCSc1nnc(-c2ccncc2)o1)Nc1ccc(Cl)cc1 | 51* | i | -15 | 10 | 40* | . | . | . | . | VLA-4 allo CP=0;TAAR1 ag conf=40*;Ga16 ag counter-2=4;TAAR1 desensitize=8;Ga16 antag count=15
COc1ccc(NC(=S)N2CCCC(c3nc4ccc(C)cc4[nH]3)C2)c(OC)c1 (stereo not drawn) | 54* | i | -4 | 2 | 98* | . | . | . | . | VLA-4 allo CP=15;TAAR1 ag conf=0;Ga16 ag counter-2=1;TAAR1 desensitize=-4;Ga16 antag count=2
CCc1nc2ccc(C(=O)Nc3cccc(OC)c3)cn2c1N(CC)CCN(C)C | . | . | -2 | . | 1 | . | . | . | .
CC(=O)c1cccc(NC(=O)c2ccc(-c3ccccc3[N+](=O)[O-])o2)c1 | 10 | i | 62* | -6 | 32 | 24* | 43 | 18* | 18
COc1ccc(C(CCNCc2ccc(N(C)C)cc2)c2ccccc2)cc1 (stereo not drawn) | 15 | i | 11 | 9 | 31 | . | . | . | .
CC(C)NC(=O)CCCC(=O)NC(C)C | 42 | i | -7 | -11 | 13 | . | . | . | . | VLA-4 allo CP=-10
COc1cccc(-c2csc(N3CCN(C(=S)Nc4cccc(Cl)c4)CC3)n2)c1 | 18 | i | 33 | -19 | 6 | . | . | . | .
OCC1OC(n2cnc3c(NCCc4ccccc4)ncnc32)C(O)C1O (stereo not drawn) | 11 | i | 38 | 70* | 70* | . | . | . | . | VLA-4 allo CP=1;TAAR1 ag conf=75*;Ga16 ag counter-2=3;TAAR1 desensitize=65*;Ga16 antag count=6
O=C(NC1CCCc2c1cnn2-c1ccccc1F)c1ccncc1 (stereo not drawn) | . | . | 5 | . | 3 | . | . | . | .
COc1cccc(CC(=O)OCC(=O)NNC(=O)c2ccc(Br)cc2)c1 | 1 | . | 2 | . | -1 | . | . | . | .
COc1ccc2[nH]c(=O)c(CN(CC3CCCO3)C(=O)Nc3ccccc3OC)cc2c1 (stereo not drawn) | . | i | 63* | 1 | 16 | 29* | 42 | 6 | 6
O=C(Nc1ccc2c(c1)C(=O)N(c1ccccc1)C2=O)c1cccs1 | 50* | i | 40 | 6 | 57* | . | . | . | . | VLA-4 allo CP=0;TAAR1 ag conf=46*;Ga16 ag counter-2=25*;TAAR1 desensitize=35;Ga16 antag count=17

From PubChem
